Experimental data from PMC11019407 (RSC Advances, 2024).
Converted amounts (≈) assume the structure as drawn.

What was measured:
[1] = test system: C. albicans, T. mentagrophytes, T. rubrum, and M. gypseum; experiment: Antifungal activity, paper disk diffusion, statements over all fungi; type: cell-based; details: all fungus
Summary of the method: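 Fungi (C. albicans, T. mentagrophytes, T. rubrum, M. gypseum) were swabbed onto Potato Dextrose Agar plates. Inocula were prepared in LB broth for 24 h at 37 °C. 6 mm paper disks were loaded with 30 μL of test compound at 3.125–300 μM. Fluconazole (1 mg mL−1) was the standard.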

[2] = test system: NO production in RAW264.7 cells; experiment: Inhibition of NO production in LPS-stimulated RAW264.7 cells; type: cell-based; details: Mus musculus, RAW264.7, read-out: IC50 of NO inhibition
Summary of the method: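 RAW 264.7 cells were grown in DMEM with 2 mM L-glutamine, 10 mM HEPES, 1 mM sodium pyruvate and 10% FBS. Cells were seeded at 2 × 10^5 per well and incubated 3 days at 37 °C, 5% CO2. Nitric oxide was quantified with Griess reagent, L-NMMA served as positive control, and IC50 was reported.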

[3] = test system: E. coli, P. aeruginosa, MRSA, S. faecalis; experiment: Antibacterial activity, paper disk diffusion, statements over several bacteria; type: cell-based; details: for inhibition in words: printed as E. coli, P. aeruginosa, and MRSA in the antifungal section
Summary of the method: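 Bacteria (E. coli, P. aeruginosa, S. faecalis, MRSA) were grown in LB broth for 24 h at 37 °C, then swabbed evenly onto Mueller–Hinton agar. 6 mm paper disks received 30 μL of test compound at 3.125–300 μM. Ampicillin (1 mg mL−1) was the standard.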

α-glucosidase enzyme = α-glucosidase enzyme (Saccharomyces cerevisiae, UniProt P53341); experiment: Alpha-glucosidase inhibition; type: biochemical
α-glucosidase enzyme, sequence (P53341 whole entry): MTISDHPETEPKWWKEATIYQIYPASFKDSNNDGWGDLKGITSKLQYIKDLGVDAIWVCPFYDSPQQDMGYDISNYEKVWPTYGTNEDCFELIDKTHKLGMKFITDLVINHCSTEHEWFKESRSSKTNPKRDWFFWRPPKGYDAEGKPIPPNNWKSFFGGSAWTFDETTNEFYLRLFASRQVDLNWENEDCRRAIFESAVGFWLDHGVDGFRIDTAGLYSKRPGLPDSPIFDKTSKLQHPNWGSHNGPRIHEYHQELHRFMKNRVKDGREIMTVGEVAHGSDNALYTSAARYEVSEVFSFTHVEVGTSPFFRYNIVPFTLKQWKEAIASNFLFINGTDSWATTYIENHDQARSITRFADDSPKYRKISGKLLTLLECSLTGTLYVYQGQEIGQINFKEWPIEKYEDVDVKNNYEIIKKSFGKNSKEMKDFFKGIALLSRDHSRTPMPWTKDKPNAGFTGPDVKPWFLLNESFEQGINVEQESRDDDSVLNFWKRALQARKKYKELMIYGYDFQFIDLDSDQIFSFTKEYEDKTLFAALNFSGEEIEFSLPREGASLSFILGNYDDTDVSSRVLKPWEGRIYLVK

IC50 [2] [µM]	SMILES	antifungal inhibition in words [1]	also measured
	COC(=O)C1=CO[C@@H](O[C@@H]2O[C@H](CO)[C@@H](O)[C@H](O)[C@H]2O)[C@H]2[C@@H]1[C@H](O)C[C@]2(C)OC(C)=O [Compound 3, barlerin]	weak inhibitions or inactive	
25.9 ± 3.32	C[C@]1(OC(=O)/C=C/c2ccccc2)C[C@@H](O)[C@]2(O)C=CO[C@@H](O[C@@H]3O[C@H](CO)[C@@H](O)[C@H](O)[C@H]3O)[C@@H]21 [Compound 4, harpagoside]	weak inhibitions or inactive	
	O=C(O)c1c[nH]c2ccccc12 [Compound 6, indole-3-carboxylic acid]		inhibition in words [3]: weak inhibitions or inactive
18.2 ± 0.7	C[C@H]1[C@H](C)CC[C@]2(C(=O)O)CC[C@]3(C)C(=CC[C@@H]4[C@@]5(C)CC[C@H](O)C(C)(C)[C@@H]5CC[C@]43C)[C@H]12 [Compound 7, ursolic acid]		inhibition in words [3]: weak inhibitions or inactive
	C[C@@H]1CC[C@]2(C(=O)O)CC[C@]3(C)C(=CC[C@@H]4[C@@]5(C)CC[C@H](O)[C@@](C)(CO)[C@@H]5CC[C@]43C)[C@@H]2[C@]1(C)O [Compound 9, rotundic acid]	weak inhibitions or inactive	
	C[C@@H]1O[C@@H](O[C@@H]2[C@@H](O)[C@H](OCCc3ccc(O)c(O)c3)O[C@H](CO)[C@H]2OC(=O)/C=C/c2ccc(O)c(O)c2)[C@H](O)[C@H](O)[C@H]1O [Compound 12, verbacoside]	weak inhibitions or inactive	IC50 (α-glucosidase enzyme): 42.4 µM
41.3	[H]/N=C(/NC)NCCC[C@H](N)C(=O)O [L-NMMA, reference compound]		
	CC1(C)S[C@@H]2[C@H](NC(=O)[C@H](N)c3ccccc3)C(=O)N2[C@H]1C(=O)O [ampicillin, reference compound]		MIC ([3]; read-out: MIC values against four bacteria): 3.12 to 6.25 µM (≈ 1.09 to 2.18 µg/mL)
